# Source: PubChem (Broad Institute)
# rRNA inh HTS: inhibits bacterial ribosomal RNA function over humanized ribosomes; 1.6% of 350,000 active; GFP signal change (wild-type ribosome), % (no concentration beside the values); AID 720706; E. coli WT GFP vs humanized-ribosome RFP mutants, fluorescence, 24 h; active compounds read low; DMSO median 0, no signal -100;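 active = significant combined selectivity score with lowered wild-type GFP, culture density cut under 30%, mutant RFP and density less affected; inactive = any of these conditions unmet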
# SR-BI uptake up: SR-BI HDL lipid transfer activation | CHO ldlA[mSR-BI] cells, DiI-HDL uptake fluorescence, 3 h; 100 = double the neutral-control signal | AID 504775 | activation, % at 12.5 µM | 0.096% of 320,000 active;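 active = mean replicate activation of at least 60% and every replicate at or above 60%; inconclusive = mean or all-replicate condition met, but not both; inactive = mean below 60% and not all replicates reaching 60%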
#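 Assay system: CHO ldlA[mSR-BI] cells, LDL receptor-null, SR-BI overexpressing; medium: Ham's F12 with 0.5% BSA, HEPES 25 mM, pH 7.4; also added: DiI-HDL 10 µg/mL; timing: 3 h uptake period with compound, 37 °C; signal: DiI fluorescence, bottom read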
# dFosB act-1: activators of mouse delta FosB homodimer. P13346. purified delta FosB, TAMRA-CDK5 oligo fluorescence polarization; percent of positive-control signal above neutral wells. activation, % at 25 µM. 0.99% of 340,000 active. AID 493131;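 active = mean activation above about 17%, with every replicate also reaching it, limit read from the data, passing the limit was not always enough; inconclusive = only one of the two conditions met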
# PvdQ inh: blocks Pseudomonas aeruginosa PvdQ acylase activity | AID 488965 | purified PvdQ acylase, fluorescence plate reader | inhibition, % at 10 µM | 0.063% of 340,000 active; in the data active = inhibition above about 30%, passing the limit was not always enough; inconclusive = no clear call, values can overlap the other calls
# XiGFP reactiv: X-chromosome reactivation activator; XiGFP mouse fibroblasts, % GFP-positive cells imaging, 3 d; cells co-treated with 5-aza-dC sensitizer; scaled so ellipticine positive control = 100%; activation, % at 7.58 µM; 0.055% of 360,000 active; AID 743238;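 active = mean normalized replicate activation at least 10% and every replicate at or above 10%; inconclusive = only one of the two criteria met; inactive = mean below 10% and not all replicates reach 10%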
#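 Assay system: SV40-immortalized XiGFP fibroblast cells, line 68-5-11; buffer or medium: DMEM plus 5-aza-dC sensitizer; compound: one concentration, pinned; timing: compounds 3 days, fix/stain 15 min at room temperature; benchmarks: positive control ellipticine, 6 µM final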
# SR-BI HDL uptake: blocks mouse SR-BI lipid uptake from DiI-HDL; Q61009; inhibition, % at 12.5 µM; ldlA[mSR-BI] CHO cells, DiI-HDL uptake fluorescence, 3 h; 0.96% of 320,000 active;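 active = mean replicate inhibition of at least 70% and a set share of replicates each scoring 70 or more; inconclusive = meets just one of the two criteria; inactive = fails both criteria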
# Target sequence (Q61009 whole entry, looked up): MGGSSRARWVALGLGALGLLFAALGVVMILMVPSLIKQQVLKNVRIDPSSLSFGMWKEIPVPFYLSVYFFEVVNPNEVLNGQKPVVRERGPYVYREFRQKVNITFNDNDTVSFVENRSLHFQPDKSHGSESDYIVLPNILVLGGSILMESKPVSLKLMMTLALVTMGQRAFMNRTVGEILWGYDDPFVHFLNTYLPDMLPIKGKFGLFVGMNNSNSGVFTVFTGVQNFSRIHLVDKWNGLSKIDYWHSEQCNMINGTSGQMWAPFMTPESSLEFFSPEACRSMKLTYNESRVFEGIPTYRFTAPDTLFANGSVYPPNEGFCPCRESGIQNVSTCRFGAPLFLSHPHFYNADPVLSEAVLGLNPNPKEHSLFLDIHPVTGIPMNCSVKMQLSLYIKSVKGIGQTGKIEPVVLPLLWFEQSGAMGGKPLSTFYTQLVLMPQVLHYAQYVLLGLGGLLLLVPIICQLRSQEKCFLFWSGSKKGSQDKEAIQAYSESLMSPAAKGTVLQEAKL
# dFosB act-2: activators of mouse delta FosB homodimer DNA binding. AID 588690. 2,400 tested, under 10 active. shares compounds with dFosB act-1. activation, % at 24.9 µM. purified delta FosB, TAMRA-CDK5 oligo fluorescence polarization; normalised: neutral wells 0, positive control 100;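 active = highest replicate activation at or above 34% and every replicate reaching that threshold; inconclusive = meets only one of the two criteria; inactive = meets neither criterion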;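 also: higher polarization means more probe DNA bound by delta FosB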
# A number is an active result; i = inactive; ? = inconclusive; nt = not tested or not shown. Sampled rows, rich in hits. Any-hit rate of the full collection: about 2.6%.
SMILES,rRNA inh HTS,SR-BI uptake up,dFosB act-1,PvdQ inh,XiGFP reactiv,SR-BI HDL uptake,dFosB act-2
CC12CCC(O)CC1=CCC1C2CCC2(C)C1CCC21CCC(=O)O1 (stereo not given),i,i,i,i,i,i,nt
O=C1COc2ccc(C(=O)COc3ccc([N+](=O)[O-])cc3)cc2N1,i,nt,17.9,i,i,nt,i
CCCc1cc(=O)oc2c3c(cc(OCC(=O)N4CCC(C(=O)O)CC4)c12)OC(C)(C)CC3,i,nt,nt,nt,nt,nt,nt
CC(C)C#Cc1ccc2c(c1)O[C@H](CN(C)C(=O)c1ccccc1)[C@H](C)CN([C@@H](C)CO)S2(=O)=O,i,nt,nt,nt,i,nt,nt
O=C(CCNC(=O)N1CC(=O)Nc2ccccc21)Nc1cccc(Cl)c1,i,i,i,i,i,i,nt
COc1ccc(-c2nnc(SCC(=O)c3ccc(O)cc3O)o2)cc1,i,nt,39.7,i,i,nt,i
O=C(CSc1ccc2ccccc2n1)N1CCC(c2noc3ccc(F)cc23)CC1,nt,i,i,i,nt,i,nt
COc1cccc(-c2csc(N3CCN(C(=O)Nc4ccccc4Cl)CC3)n2)c1,i,i,i,i,i,i,nt
COc1cc2[nH]c(=O)c(C(=O)NCCCN3CCOCC3)c(O)c2cc1OC,i,i,33,i,i,i,i
Nc1nccc(N2CCCCC2)n1,i,nt,nt,nt,i,nt,nt
O=C(CN1C(=O)NC2(CCCCCC2)C1=O)NCc1ccco1,nt,i,i,i,nt,i,nt
COc1cc2c(cc1OC)CN(c1ccc([N+](=O)[O-])cc1C#N)CC2,i,i,i,i,i,i,nt
O=C(NCc1ccco1)c1ccc2c(=O)n(-c3ccccc3)c(=S)[nH]c2c1,nt,i,35.3,i,nt,i,i
CCc1ccc(CNC(=O)C2CCCN(c3nnc(C)c4c(C)n(-c5ccccc5)nc34)C2)cc1 (stereo not given),i,i,30.9,i,i,i,?
COc1ccc(CN(C)C[C@H]2Oc3ccc(NS(=O)(=O)c4cccs4)cc3CC(=O)N([C@H](C)CO)C[C@H]2C)cc1,i,nt,nt,nt,i,nt,nt
Cc1ccc(NC(=O)c2ncc(Cl)c(Cl)c2Cl)cc1C,i,i,26,i,i,i,i
O=S1(=O)N=C(Nc2ccc(S(=O)(=O)N3CCCCC3)cc2)c2ccccc21,nt,i,47.2,i,nt,i,i
CC(=O)C1CCC2C3CCC4=CC(=O)C=CC4(C)C3CCC12C (stereo not given),i,i,i,i,i,i,nt
COC(=O)c1cc(OC)c(OC)cc1NC(=O)Nc1ccccc1OC,nt,i,i,i,nt,i,nt
COc1ccc(-c2cc(-c3cccs3)c(C#N)c(SCC(=O)NCc3ccccc3OC)n2)cc1,nt,i,23,i,nt,i,i
CCCCc1ccc(/C=C(\C#N)C(N)=S)s1,i,i,i,i,i,i,nt
Cc1ccc(N(CC(=O)N2CCN(c3ccccc3F)CC2)S(=O)(=O)c2c(C)noc2C)cc1,i,i,i,i,i,i,nt
O=C(COC(=O)c1ccc2c(c1)C(=O)N(Cc1ccncc1)C2=O)Nc1cccc2ccccc12,i,i,27.4,i,i,i,i
N#C[C@@H]1[C@H](c2ccccc2-c2ccccc2F)[C@H](CO)N1C(=O)C1CCC1,i,nt,nt,nt,i,nt,nt
O=C(N/N=C/c1cc(Br)cc(Br)c1O)c1cccc(S(=O)(=O)N2CCOCC2)c1,i,nt,i,i,i,nt,nt
SMILES,rRNA inh HTS,SR-BI uptake up,dFosB act-1,PvdQ inh,XiGFP reactiv,SR-BI HDL uptake,dFosB act-2
COc1ccc(NC(=O)CCn2c(=S)[nH]c3ccccc3c2=O)cc1OC,i,i,24.3,i,i,i,i
CC(=O)N(C)C[C@H]1Oc2cc(-c3ccc(C)cc3)ccc2S(=O)(=O)N([C@H](C)CO)C[C@@H]1C,i,nt,nt,nt,i,nt,nt
COc1ccc2c(c1)CCc1c(C(=O)Nc3ccn(Cc4ccc(C)cc4)n3)noc1-2,nt,i,27.8,i,nt,i,i
O=C(NCC[C@H]1CC[C@H](NC(=O)c2cccnc2)[C@@H](CO)O1)Nc1ccc(Cl)cc1,i,nt,nt,nt,i,nt,nt
Cc1cc(Br)cc(Br)c1OCC(=O)NNC(=O)CCC(=O)NCc1ccccc1,i,i,25.4,i,i,i,i
COc1ccc(-c2nc(C#N)c(N3CCN(C(=O)c4ccco4)CC3)o2)cc1OC,i,i,i,i,i,i,nt
O=C(Nc1ccc(-c2nc3ccccc3[nH]2)cc1)c1ccc(N2C(=O)CCC2=O)cc1,i,i,25.1,i,i,i,i
CCOc1ccc(-c2nnn(CC(=O)Nc3cc(OC)ccc3OC)n2)cc1OCC,i,i,i,i,nt,i,nt
Cc1noc(/C=C/c2ccco2)c1S(=O)(=O)N1CCC(C(=O)N(C)Cc2ccccc2)CC1,i,i,i,i,nt,i,nt
NS(=O)(=O)c1ccc(CCNC(=O)CCCCCn2c(=S)[nH]c3ccc(Br)cc3c2=O)cc1,i,i,48.8,i,i,i,i
Cc1cc(OCC(=O)Nc2sc3c(c2C#N)CC(C)(C)NC3(C)C)c(C(C)C)cc1Cl,i,i,62.0,i,i,i,i
O=C(Nc1ccc2c(c1)OCO2)Nc1ccc(Cl)cc1Cl,nt,i,28.9,i,nt,i,i
COc1ccc(O)c(/C=N/NC(=S)Nc2cccc(S(=O)(=O)N(C)C)c2)c1,nt,i,i,i,nt,i,nt
NS(=O)(=O)c1ccc(CCNC(=O)c2ccc(Cn3c(=O)[nH]c4ccccc4c3=O)cc2)cc1,i,i,34.1,i,i,i,i
COc1cc2[nH]c(=O)n(Cc3ccc(C(=O)NCCCN4CCN(C)CC4)cc3)c(=O)c2cc1OC,nt,i,32,i,nt,i,i
Cc1ccc(Nc2nc(N)nc(CSc3nnc(-c4ccncc4)o3)n2)cc1,nt,i,66,i,nt,i,i
O=C(Nc1nc2c(Cl)ccc(Cl)c2s1)C1CC1,i,i,28,i,i,i,i
CSc1ccc(CNc2nc3ccccc3n3cnnc23)cc1,i,nt,26.5,i,i,nt,i
